From ChEMBL document CHEMBL2069282, “Sugar-modified derivatives of cytostatic 7-(het)aryl-7-deazaadenosines: 2'-C-methylribonucleosides, 2'-deoxy-2'-fluoroarabinonucleosides, arabinonucleosides and 2'-deoxyribonucleosides” (Bioorg Med Chem, 2012)

Test system: Hepatitis C virus
Assay: Antiviral activity against Hepatitis C virus subtype 1a replicons infected in human HuH7 cells assessed as reduction in viral RNA levels by Rt-PCR
Format: functional, organism-based, Hepacivirus hominis
Conditions: Huh-7

EC50	Structure (SMILES)
22.4 µM	Nc1ncnc2c1c(-c1cn[nH]c1)cn2[C@@H]1O[C@H](CO)[C@@H](O)[C@@H]1F
0.36 µM	C#Cc1cn([C@@H]2O[C@H](CO)[C@@H](O)[C@@H]2F)c2ncnc(N)c12
1.83 µM	Nc1ncnc2c1c(-c1cnn[nH]1)cn2[C@@H]1O[C@H](CO)[C@@H](O)[C@@H]1F
1.39 µM	Nc1ncnc2c1c(I)cn2[C@@H]1O[C@H](CO)[C@@H](O)[C@@H]1O
> 44 µM	Nc1ncnc2c1c(-c1ccccc1)cn2[C@@H]1O[C@H](CO)[C@@H](O)[C@@H]1O
3.41 µM	Nc1ncnc2c1c(-c1ccco1)cn2[C@@H]1O[C@H](CO)[C@@H](O)[C@@H]1O
35.3 µM	Nc1ncnc2c1c(-c1cccs1)cn2[C@@H]1O[C@H](CO)[C@@H](O)[C@@H]1O

Test system: not listed separately
Assay: Cytotoxicity against human HeLaS3 cells incubated for 3 days by XTT assay
Format: functional, cell-based
Conditions: HeLa S3, 72 h
How it was run: (§1)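 Cell viability read by a metabolic XTT tetrazolium method after 3-day incubation of cells with compound. Values are from 2–4 independent experiments.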

Structure (SMILES)	IC50
Nc1ncnc2c1c(-c1cn[nH]c1)cn2[C@@H]1O[C@H](CO)[C@@H](O)[C@@H]1F	> 10 µM
C#Cc1cn([C@@H]2O[C@H](CO)[C@@H](O)[C@@H]2F)c2ncnc(N)c12	0.22 µM
Nc1ncnc2c1c(-c1cnn[nH]1)cn2[C@@H]1O[C@H](CO)[C@@H](O)[C@@H]1F	6.66 µM
Nc1ncnc2c1c(I)cn2[C@@H]1O[C@H](CO)[C@@H](O)[C@@H]1O	3.19 µM
Nc1ncnc2c1c(-c1ccco1)cn2[C@@H]1O[C@H](CO)[C@@H](O)[C@@H]1O	7.62 µM
Nc1ncnc2c1c(-c1cccs1)cn2[C@@H]1O[C@H](CO)[C@@H](O)[C@@H]1O	5.38 µM

Test system: HL-60
Assay: Cytotoxicity against human HL60 cells incubated for 3 days by XTT assay
Format: functional, cell-based
Conditions: HL-60, 72 h
How it was run: as §1

Structure (SMILES)	IC50
Nc1ncnc2c1c(-c1cn[nH]c1)cn2[C@@H]1O[C@H](CO)[C@@H](O)[C@@H]1F	> 10 µM
C#Cc1cn([C@@H]2O[C@H](CO)[C@@H](O)[C@@H]2F)c2ncnc(N)c12	0.2 µM
Nc1ncnc2c1c(-c1cnn[nH]1)cn2[C@@H]1O[C@H](CO)[C@@H](O)[C@@H]1F	> 10 µM
Nc1ncnc2c1c(I)cn2[C@@H]1O[C@H](CO)[C@@H](O)[C@@H]1O	6.44 µM
Nc1ncnc2c1c(-c1ccco1)cn2[C@@H]1O[C@H](CO)[C@@H](O)[C@@H]1O	> 10 µM
Nc1ncnc2c1c(-c1cccs1)cn2[C@@H]1O[C@H](CO)[C@@H](O)[C@@H]1O	13.5 µM

Test system: not listed separately
Assay: Selectivity index, ratio of CC50 for human HuH7 cells to EC50 for Hepatitis C virus subtype 1a replicons
Format: toxicity, cell-based, Huh-7
Conditions: read-out: Ratio CC50/EC50

Structure (SMILES)	selectivity ratio
Nc1ncnc2c1c(-c1cn[nH]c1)cn2[C@@H]1O[C@H](CO)[C@@H](O)[C@@H]1F	< 10
C#Cc1cn([C@@H]2O[C@H](CO)[C@@H](O)[C@@H]2F)c2ncnc(N)c12	< 10
Nc1ncnc2c1c(-c1cnn[nH]1)cn2[C@@H]1O[C@H](CO)[C@@H](O)[C@@H]1F	< 10
Nc1ncnc2c1c(I)cn2[C@@H]1O[C@H](CO)[C@@H](O)[C@@H]1O	< 10
Nc1ncnc2c1c(-c1ccccc1)cn2[C@@H]1O[C@H](CO)[C@@H](O)[C@@H]1O	< 10
Nc1ncnc2c1c(-c1ccco1)cn2[C@@H]1O[C@H](CO)[C@@H](O)[C@@H]1O	< 10
Nc1ncnc2c1c(-c1cccs1)cn2[C@@H]1O[C@H](CO)[C@@H](O)[C@@H]1O	< 10

Test system: Hepatitis C virus
Assay: Antiviral activity against Hepatitis C virus subtype 1b replicons infected in human HuH7 cells assessed as reduction in viral RNA levels by Rt-PCR
Format: functional, organism-based, Hepacivirus hominis
Conditions: genotype 1b, Huh-7

EC50	Structure (SMILES)
8.45 µM	Nc1ncnc2c1c(-c1cn[nH]c1)cn2[C@@H]1O[C@H](CO)[C@@H](O)[C@@H]1F
0.36 µM	C#Cc1cn([C@@H]2O[C@H](CO)[C@@H](O)[C@@H]2F)c2ncnc(N)c12
0.92 µM	Nc1ncnc2c1c(-c1cnn[nH]1)cn2[C@@H]1O[C@H](CO)[C@@H](O)[C@@H]1F
1.39 µM	Nc1ncnc2c1c(I)cn2[C@@H]1O[C@H](CO)[C@@H](O)[C@@H]1O
> 44 µM	Nc1ncnc2c1c(-c1ccccc1)cn2[C@@H]1O[C@H](CO)[C@@H](O)[C@@H]1O
3.02 µM	Nc1ncnc2c1c(-c1ccco1)cn2[C@@H]1O[C@H](CO)[C@@H](O)[C@@H]1O
20.6 µM	Nc1ncnc2c1c(-c1cccs1)cn2[C@@H]1O[C@H](CO)[C@@H](O)[C@@H]1O

Test system: HepG2
Assay: Cytotoxicity against human HepG2 cells incubated for 3 days by XTT assay
Format: functional, cell-based
Conditions: HepG2, 72 h
How it was run: as §1

Structure (SMILES)	IC50
Nc1ncnc2c1c(I)cn2[C@@H]1O[C@H](CO)[C@@H](O)[C@@H]1O	6.12 µM
Nc1ncnc2c1c(-c1ccco1)cn2[C@@H]1O[C@H](CO)[C@@H](O)[C@@H]1O	6.62 µM
Nc1ncnc2c1c(-c1cccs1)cn2[C@@H]1O[C@H](CO)[C@@H](O)[C@@H]1O	12.2 µM

Test system: not listed separately
Assay: Cytostatic activity against human Hs578 cells incubated for 3 days by SRB assay
Format: functional
Conditions: Hs578, 72 h

Structure (SMILES)	GI50
C#Cc1cn([C@@H]2O[C@H](CO)[C@@H](O)[C@@H]2F)c2ncnc(N)c12	0.065 µM
Nc1ncnc2c1c(-c1cnn[nH]1)cn2[C@@H]1O[C@H](CO)[C@@H](O)[C@@H]1F	1.82 µM

Test system: DU-145
Assay: Cytostatic activity against human DU145 cells incubated for 3 days by SRB assay
Format: functional
Conditions: DU-145, 72 h

GI50	Structure (SMILES)
0.002 µM	C#Cc1cn([C@@H]2O[C@H](CO)[C@@H](O)[C@@H]2F)c2ncnc(N)c12
9.41 µM	Nc1ncnc2c1c(-c1cnn[nH]1)cn2[C@@H]1O[C@H](CO)[C@@H](O)[C@@H]1F

Test system: not listed separately
Assay: Selectivity index, ratio of CC50 for human HuH7 cells to EC50 for Hepatitis C virus subtype 1b replicons
Format: toxicity, cell-based, Huh-7
Conditions: read-out: Ratio CC50/EC50

Structure (SMILES)	selectivity ratio
Nc1ncnc2c1c(-c1cn[nH]c1)cn2[C@@H]1O[C@H](CO)[C@@H](O)[C@@H]1F	< 10
C#Cc1cn([C@@H]2O[C@H](CO)[C@@H](O)[C@@H]2F)c2ncnc(N)c12	< 10
Nc1ncnc2c1c(-c1cnn[nH]1)cn2[C@@H]1O[C@H](CO)[C@@H](O)[C@@H]1F	< 10
Nc1ncnc2c1c(I)cn2[C@@H]1O[C@H](CO)[C@@H](O)[C@@H]1O	< 10
Nc1ncnc2c1c(-c1ccccc1)cn2[C@@H]1O[C@H](CO)[C@@H](O)[C@@H]1O	< 10
Nc1ncnc2c1c(-c1ccco1)cn2[C@@H]1O[C@H](CO)[C@@H](O)[C@@H]1O	< 10
Nc1ncnc2c1c(-c1cccs1)cn2[C@@H]1O[C@H](CO)[C@@H](O)[C@@H]1O	< 10

Test system: HCT-116
Assay: Cytostatic activity against human HCT116 cells incubated for 3 days by SRB assay
Format: functional
Conditions: HCT-116, 72 h

GI50	Structure (SMILES)
0.108 µM	C#Cc1cn([C@@H]2O[C@H](CO)[C@@H](O)[C@@H]2F)c2ncnc(N)c12
7.64 µM	Nc1ncnc2c1c(-c1cnn[nH]1)cn2[C@@H]1O[C@H](CO)[C@@H](O)[C@@H]1F

Test system: NCI-H23
Assay: Cytostatic activity against human NCI-H23 cells incubated for 3 days by SRB assay
Format: functional
Conditions: NCI-H23, 72 h

GI50	Structure (SMILES)
0.048 µM	C#Cc1cn([C@@H]2O[C@H](CO)[C@@H](O)[C@@H]2F)c2ncnc(N)c12
5.36 µM	Nc1ncnc2c1c(-c1cnn[nH]1)cn2[C@@H]1O[C@H](CO)[C@@H](O)[C@@H]1F

Test system: CCRF-CEM
Assay: Cytotoxicity against human CCRF-CEM cells incubated for 3 days by XTT assay
Format: functional, cell-based
Conditions: 72 h
How it was run: as §1

Structure (SMILES)	IC50
Nc1ncnc2c1c(-c1cn[nH]c1)cn2[C@@H]1O[C@H](CO)[C@@H](O)[C@@H]1F	9.07 µM
C#Cc1cn([C@@H]2O[C@H](CO)[C@@H](O)[C@@H]2F)c2ncnc(N)c12	0.18 µM
Nc1ncnc2c1c(-c1cnn[nH]1)cn2[C@@H]1O[C@H](CO)[C@@H](O)[C@@H]1F	3.45 µM
Nc1ncnc2c1c(I)cn2[C@@H]1O[C@H](CO)[C@@H](O)[C@@H]1O	7.02 µM
Nc1ncnc2c1c(-c1ccco1)cn2[C@@H]1O[C@H](CO)[C@@H](O)[C@@H]1O	6.64 µM
Nc1ncnc2c1c(-c1cccs1)cn2[C@@H]1O[C@H](CO)[C@@H](O)[C@@H]1O	4.25 µM

Test system: not listed separately
Assay: Toxicity against human HuH7 cells incubated for 3 days by CellTiter 96 AQueous One Solution cell proliferation assay
Format: cell-based, Huh-7
Conditions: not given

Structure (SMILES)	CC50 at 72 h
Nc1ncnc2c1c(-c1cn[nH]c1)cn2[C@@H]1O[C@H](CO)[C@@H](O)[C@@H]1F	> 44 µM
C#Cc1cn([C@@H]2O[C@H](CO)[C@@H](O)[C@@H]2F)c2ncnc(N)c12	2.68 µM
Nc1ncnc2c1c(-c1cnn[nH]1)cn2[C@@H]1O[C@H](CO)[C@@H](O)[C@@H]1F	10.9 µM
Nc1ncnc2c1c(I)cn2[C@@H]1O[C@H](CO)[C@@H](O)[C@@H]1O	9.97 µM
Nc1ncnc2c1c(-c1ccccc1)cn2[C@@H]1O[C@H](CO)[C@@H](O)[C@@H]1O	> 44 µM
Nc1ncnc2c1c(-c1ccco1)cn2[C@@H]1O[C@H](CO)[C@@H](O)[C@@H]1O	> 44 µM
Nc1ncnc2c1c(-c1cccs1)cn2[C@@H]1O[C@H](CO)[C@@H](O)[C@@H]1O	> 44 µM
